Laboratory results: PMC8504815 (Clinical and Translational Science, 2021)
Entries after “also recorded” stand apart in the source; their conditions may differ.

What was measured:
[1] = Blood pharmacokinetics, single ascending dose; format: in vivo, human
Summary of the method: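 Ten cohorts of 8 healthy adults aged 18–65 were randomized 3:1 to one fasted oral dose (0.5–600 mg) or placebo, double-blind. Blood was taken predose and at protocol timepoints up to day 8, and drug was measured by validated LC-MS/MS. Dose proportionality used regression of log Cmax and AUC on log dose, giving the slope with 90% CI.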

[2] = Blood pharmacokinetics, multiple ascending dose; format: in vivo, human; settings: for CLss/F: apparent total body clearance from blood at steady state; for CLss/F / AUC(0-t) / Cmax: mean (SD); for half-life: terminal half-life; for half-life / Tmax: median (minimum-maximum)
Summary of the method: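 Fasted healthy subjects with asymptomatic atopic diathesis were randomized 3:1 to oral drug or placebo, q.d. or b.i.d., through day 12. Blood was sampled predose and to 24 h on day 1 (b.i.d. to 12 h), then at trough and 2 h postdose. Urine was also collected. Assay was LC-MS/MS. Log Cmax/AUC was regressed on log dose (slope, 90% CI).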

Food effect = format: in vivo, human; settings: for MRT: mean (SD)
BTK = BTK (Homo sapiens, UniProt Q06187); assay: BTK occupancy in blood; format: in vivo
basophils = assay: Basophil activation; format: in vivo, human; settings: for trough inhibition of CD203c: day 12; for inhibition of CD203c+ basophils, peak: 8 h on day 1
Summary of the method: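 Heparinized whole blood was drawn at set timepoints from MAD subjects (healthy, asymptomatic atopic diathesis; oral q.d. or b.i.d.). It was stimulated ex vivo with anti-IgE for 25 minutes at 37°C/5% CO₂. CD63+ and CD203c+ basophils were counted as a percentage by flow cytometry and expressed as % inhibition versus baseline. Subjects with baseline CD63+ stimulation below 10% were excluded.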

skin prick test wheal = assay: Skin prick test; format: in vivo, human; settings: MAD
Summary of the method: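 MAD subjects with atopic diathesis had skin prick tests to known allergens from 7 undiluted allergens (pollens, house dust mite, cat and horse dander). Tests were done at day −1, day 1 predose/2/8 h, day 2 predose and day 12 predose/8/24/96 h. Wheal diameter was the mean of the longest and perpendicular diameters. The predose average (day −1 and day 1) was compared with the average of all 7 postdose tests.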

Safety and tolerability = format: in vivo, human; settings: for dose-limiting toxicity: up to highest dose tested
[3] = statement in discussion, no value or reference printed; cited from earlier work
[4] = human, whole blood, oral, 100 mg, MAD 100 mg b.i.d., Day 1
[5] = human, whole blood, oral, 100 mg, MAD 100 mg b.i.d., Day 12
[6] = human, whole blood, oral, 200 mg, MAD 200 mg b.i.d., Day 12
[7] = human, whole blood, oral, 600 mg, MAD 600 mg q.d., Day 1

Sequence of BTK (Q06187 whole entry): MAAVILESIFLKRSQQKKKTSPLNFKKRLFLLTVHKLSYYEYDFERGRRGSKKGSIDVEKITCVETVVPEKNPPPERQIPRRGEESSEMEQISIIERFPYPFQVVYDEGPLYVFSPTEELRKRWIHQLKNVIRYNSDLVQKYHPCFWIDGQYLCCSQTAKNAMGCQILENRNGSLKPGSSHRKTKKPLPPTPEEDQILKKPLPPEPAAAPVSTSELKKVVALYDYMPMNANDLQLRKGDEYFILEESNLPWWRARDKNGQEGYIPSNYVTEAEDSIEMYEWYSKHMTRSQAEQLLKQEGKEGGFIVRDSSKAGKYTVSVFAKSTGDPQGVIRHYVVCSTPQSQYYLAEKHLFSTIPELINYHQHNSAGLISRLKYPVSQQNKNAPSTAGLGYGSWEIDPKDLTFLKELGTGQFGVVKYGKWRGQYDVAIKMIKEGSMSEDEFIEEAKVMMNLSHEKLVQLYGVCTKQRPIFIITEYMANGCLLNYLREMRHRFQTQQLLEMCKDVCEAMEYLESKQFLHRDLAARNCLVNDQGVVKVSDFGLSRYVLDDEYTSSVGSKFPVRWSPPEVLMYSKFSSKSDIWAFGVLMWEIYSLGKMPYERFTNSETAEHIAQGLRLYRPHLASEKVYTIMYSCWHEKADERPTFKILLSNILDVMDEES

## C=CC(=O)N(C)CCOc1c(N)ncnc1-c1cc(F)cc(NC(=O)c2ccc(C3CC3)cc2F)c1C [Remibrutinib]
[1]; SAD cohorts
  dose proportionality of Cmax, AUCinf, AUClast over the full dose range: not demonstrated
[1]; human, whole blood, oral
  half-life: 1 to 2 h
[1]; human, whole blood, po
  Tmax: 0.5 to 1.25 h
[2]; MAD 100 mg b.i.d., Day 12
  CLss/F: 255 (153) L/h
[2]; MAD 100 mg q.d., Day 12
  CLss/F: 198 (88.7) L/h
[2]; MAD 200 mg b.i.d., Day 12
  CLss/F: 267 (126) L/h
[2]; MAD 400 mg q.d., Day 12
  CLss/F: 366 (150) L/h
[2]; MAD 600 mg q.d., Day 12
  CLss/F: 521 (131) L/h
[2]; MAD cohorts
  dose proportional increases of Cmax and AUC over the full dose range: not observed
  time to steady-state: third day of dosing
[2]; across doses in all MAD cohorts, urine
  direct renal excretion, contribution to total apparent blood clearance: ~ 1%
[2]; human, whole blood, oral, 100 mg, AUC0–12 h, MAD 100 mg b.i.d., Day 12
  AUC(0-t): 496 ng·h/mL
[2]; human, whole blood, oral, 100 mg, AUC0–24 h, MAD 100 mg q.d., Day 12
  AUC(0-t): 485 ng·h/mL
[2]; human, whole blood, oral, 100 mg, AUClast, MAD 100 mg b.i.d., Day 12
  AUC(0-t): 518 ng·h/mL
[2]; [4]
  Cmax: 180 ng/mL
  Tmax: 1.5 h
[2]; [5]
  Cmax: 306 ng/mL
  Tmax: 0.775 h
[2]; human, whole blood, oral, 100 mg, T1/2, MAD 100 mg b.i.d., Day 12
  half-life: 2.84 h
[2]; human, whole blood, oral, 200 mg, AUC0–12 h, MAD 200 mg b.i.d., Day 1
  AUC(0-t): 464 ng·h/mL
[2]; human, whole blood, oral, 200 mg, AUC0–12 h, MAD 200 mg b.i.d., Day 12
  AUC(0-t): 890 ng·h/mL
[2]; human, whole blood, oral, 200 mg, AUClast, MAD 200 mg b.i.d., Day 1
  AUC(0-t): 464 ng·h/mL
[2]; human, whole blood, oral, 200 mg, MAD 200 mg b.i.d., Day 1
  Cmax: 236 ng/mL
[2]; [6]
  Cmax: 347 ng/mL
  Tmax: 0.992 h
[2]; human, whole blood, oral, 200 mg, T1/2, MAD 200 mg b.i.d., Day 12
  half-life: 12.4 h
[2]; human, whole blood, oral, 400 mg, AUC0–24 h, MAD 400 mg q.d., Day 1
  AUC(0-t): 977 ng·h/mL
[2]; human, whole blood, oral, 600 mg, AUC0–24 h, MAD 600 mg q.d., Day 1
  AUC(0-t): 1080 ng·h/mL
[2]; human, whole blood, oral, 600 mg, AUC0–24 h, MAD 600 mg q.d., Day 12
  AUC(0-t): 1230 ng·h/mL
[2]; [7]
  Cmax: 550 ng/mL
  Tmax: 0.75 h
[2]; human, whole blood, oral, mean residence time (MRT), multiple doses (q.d. and b.i.d.), overall statement
  MRT: < 3 h
[2]; multiple doses (q.d. and b.i.d.), overall statement
  mean residence time (MRT): ~ 3 h
[2]; overall statement in discussion
  number of doses to steady state: less than 5 doses
[2]; q.d. and b.i.d. dosing
  accumulation with multiple doses: no pronounced accumulation; also recorded: no marked accumulation
Food effect; 60 mg single dose, standardized high-fat breakfast
  Delay of median Tmax, fed vs fasted: ~ 2 h
Food effect; 60 mg single dose, 90% CI 0.638-1.01
  Cmax geometric mean ratio (fed vs fasted): 0.801
Food effect; 60 mg single dose, 90% CI 1.14-1.47
  AUClast geometric mean ratio (fed vs fasted): 1.30
Food effect; 60 mg, fed vs fasted
  effect of food intake on exposure: no clinically relevant effect
Food effect; human, whole blood, oral, 60 mg, 60 mg single dose, Fasted
  MRT: 2.29 ± 0.72 h
Food effect; human, whole blood, oral, 60 mg, 60 mg single dose, Fed
  MRT: 4.17 ± 1.2 h
Food effect; human, whole blood, oral, 60 mg, Tmax, 60 mg single dose, Fed, median (min-max)
  Tmax: 2.78 h
BTK; MAD, doses >=50 mg, over the measured dosing period, complete = >95%
  BTK occupancy in blood: maintained complete BTK occupancy
BTK; SAD, lowest dose of 0.5 mg
  BTK occupancy in blood: no BTK occupancy
BTK; single dose
  lowest dose showing both complete BTK occupancy and almost complete basophil inhibition: 30 mg
basophils; MAD 10 mg q.d., last day of dosing
  trough level inhibition of CD63: 80%
basophils; MAD 100 mg b.i.d.
  trough inhibition of CD203c: 63%
basophils; MAD 200 mg b.i.d.
  inhibition of CD203c+ basophils, peak: 81.8%
  trough inhibition of CD203c: 67%
basophils; MAD 400 mg q.d.
  inhibition of CD203c+ basophils, peak: 84%
basophils; MAD daily dose >=50 mg, day 1-12 incl. day 12 predose
  inhibition of blood basophil activation (CD63 expression): Near complete; also recorded: Full inhibition
basophils; SAD 60 mg, after 24 h
  basophil inhibition (CD63 expression): ~90%
basophils; SAD 200 mg cohort, at 8 h
  inhibition of CD203c basophil activation marker: up to 79.4%
basophils; SAD, doses >=100 mg
  basophil inhibition (CD63 expression): almost complete inhibition
Skin prick test wheal; day 12 predose, >=100 mg q.d.
  skin prick test (SPT) inhibition: Near complete
Skin prick test wheal; doses >=100 mg q.d., across all tests, subjects with atopic diathesis
  average decrease in wheal size (SPT): ~ 3 mm
Safety and tolerability; 100 mg MAD cohort, after trauma / vessel puncture, resolved spontaneously
  hematomas: two hematomas
Safety and tolerability; 600 mg MAD group, both had history of repeated epistaxis
  self-limiting epistaxis: Two subjects
Safety and tolerability; FE cohort, 2/12
  headache (most common AE): 16.7%
Safety and tolerability; FE cohort, 7 of 12 subjects
  Subjects with at least 1 AE: 58.3%
Safety and tolerability; FE cohort, fasted condition
  incidence of AEs: 16.7%
Safety and tolerability; FE cohort, fed condition
  incidence of AEs: 50%
Safety and tolerability; Food effect cohort, N = 12
  AE severity: Mild: 7 (58.3) n (%)
  AE severity: Moderate: 1 (8.3) n (%)
  Headache: 2 (16.7) n (%)
  Nasopharyngitis: 1 (8.3) n (%)
  Study drug-related AEs: 3 (25.0) n (%)
  Subjects with at least 1 AE: 7 (58.3) n (%)
Safety and tolerability; MAD cohorts, 5/48
  subjects with AEs suspected to be related to the study drug: 10.4%
Safety and tolerability; MAD cohorts, 24 subjects on remibrutinib
  incidence of AEs (subjects with at least 1 AE): 50.0%
Safety and tolerability; MAD cohorts, all doses, N = 48
  AE severity: Mild: 22 (45.8) n (%)
  AE severity: Moderate: 5 (10.4) n (%)
  AE severity: Severe: 1 (2.1) n (%)
  Headache: 5 (10.4) n (%)
  Nasopharyngitis: 3 (6.3) n (%)
  Study drug-related AEs: 5 (10.4) n (%)
  Subjects with at least 1 AE: 24 (50.0) n (%)
  Toothache: 1 (2.1) n (%)
Safety and tolerability; SAD 100 and 200 mg cohorts
  AEs reported: No AEs
Safety and tolerability; SAD cohorts, 17 subjects on remibrutinib
  Subjects with at least 1 AE: 28.3%
Safety and tolerability; SAD cohorts, all doses, N = 60
  AE severity: Mild: 16 (26.7) n (%)
  AE severity: Moderate: 1 (1.7) n (%)
  Headache: 6 (10.0) n (%)
  Nasopharyngitis: 4 (6.7) n (%)
  Study drug-related AEs: 7 (11.7) n (%)
  Subjects with at least 1 AE: 17 (28.3) n (%)
Safety and tolerability; SAD cohorts, all on remibrutinib, of 80 subjects
  subjects with AEs suspected to be related to the study drug: 7 subjects
Safety and tolerability; all cohorts
  changes in hematology, biochemistry, urinalysis parameters (vital signs, ECG): No clinically significant changes
Safety and tolerability; all doses
  dose-limiting toxicity: without any dose‐limiting toxicity
Safety and tolerability; all doses, listed as remibrutinib
  dose-limiting toxicity: No dose‐limiting toxicity
Safety and tolerability; all evaluated doses, up to 600 mg oral
  tolerability: well‐tolerated
Safety and tolerability; any cohort, overall summary
  SAEs or deaths: No SAEs or deaths
Safety and tolerability; any dose, bruising log and coagulation testing
  risk of bleeding: no increased risk of bleeding
[3]
  solubility: low solubility
